Measurements from ChEMBL document CHEMBL3286116, “Synthesis, biological evaluation and structure-activity correlation study of a series of imidazol-based compounds as Candida albicans inhibitors” (Eur J Med Chem, 2014).
≈ marks a conversion by molar mass, not a printed value.

Experiments:
[1] = tested on: Candida albicans; assay: Antifungal activity against Candida albicans ATCC 20891 after 48 hrs by CLSI broth microdilution method; type: functional; conditions: ATCC 20891, 48 h
Method in brief: (§1)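 Yeast CLSI broth microdilution (M27-A3). Compounds dissolved in DMSO at 100× the top test concentration, then diluted as serial two-fold dilutions in RPMI 1640 to final 0.125–64. Inoculum was 1.0–1.5 × 10^3 cells mL−1, incubated at 35 °C and read for growth at 48 h. MIC is the lowest concentration giving ≥50% growth inhibition versus growth control. Reported as the median of five replicates and as the geometric mean.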

[2] = tested on: Candida albicans; assay: Antifungal activity against Candida albicans PMC 1011 after 48 hrs by CLSI broth microdilution method; type: functional; conditions: PMC 1011, 48 h; method in brief: as §1
[3] = tested on: Candida albicans; assay: Antifungal activity against Candida albicans ATCC 10261 after 48 hrs by CLSI broth microdilution method; type: functional; conditions: ATCC 10261, 48 h; method in brief: as §1
[4] = tested on: Cryptococcus neoformans; assay: Antifungal activity against Cryptococcus neoformans PMC 2107 after 72 hrs by CLSI broth microdilution method; type: functional; conditions: PMC 2107, 72 h
Method in brief: (§2)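 Cryptococcus neoformans tested by CLSI broth microdilution in RPMI 1640, with serial two-fold dilutions from DMSO stocks at 100× the top concentration, final 0.125–64. Inoculum was 1.0–1.5 × 10^3 cells mL−1 at 35 °C, with growth read at 72 h. MIC is the lowest concentration with ≥50% growth inhibition versus control. Median of five replicates, plus geometric mean.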

[5] = tested on: Cryptococcus neoformans; assay: Antifungal activity against Cryptococcus neoformans DSM 11959 after 72 hrs by CLSI broth microdilution method; type: functional; conditions: DSM 11959, 72 h; method in brief: as §2
[6] = tested on: Candida tropicalis; assay: Antifungal activity against Candida tropicalis PMC 0910 after 48 hrs by CLSI broth microdilution method; type: functional; conditions: PMC 0910, 48 h; method in brief: as §1
[7] = Cytotoxicity against human A549 cells after 48 hrs by MTT assay; type: cell-based
Method in brief: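 A549 cells (ATCC CCL-185) seeded at 2 × 10^4/well in phenol-red-free RPMI 1640 with 10% FBS, L-glutamine, penicillin and streptomycin, at 37 °C and 5% CO2. Exposed 48 h to DMSO-dissolved compounds (final 16–256; at least five concentrations, triplicate). MTT added for 3–4 h, crystals solubilized, OD read at 570 nm. CC50 taken versus the DMSO control. Mean ± SD of two independent experiments.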

[8] = tested on: Trichophyton mentagrophytes; assay: Antifungal activity against Trichophyton mentagrophytes PMC 6531 after 72 hrs by CLSI broth microdilution method; type: functional; conditions: PMC 6531, 72 h
Method in brief: (§3)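 Dermatophytes tested by CLSI broth microdilution for filamentous fungi (M38-A2). Serial two-fold dilutions of DMSO-dissolved compound in RPMI 1640, final 0.125–64. Inoculum was 0.4–5 × 10^4 CFU mL−1, incubated at 35 °C and read at 72 h. MIC80 is the lowest concentration giving ≥80% growth inhibition versus growth control. Median of five replicates, plus geometric mean.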

[9] = tested on: Nakaseomyces glabratus; assay: Antifungal activity against Candida glabrata PMC 0807 after 48 hrs by CLSI broth microdilution method; type: functional; conditions: PMC 0807, 48 h; method in brief: as §1
[10] = tested on: Cryptococcus neoformans; assay: Antifungal activity against Cryptococcus neoformans PMC 2123 after 72 hrs by CLSI broth microdilution method; type: functional; conditions: PMC 2123, 72 h; method in brief: as §2
[11] = tested on: Cryptococcus neoformans; assay: Antifungal activity against Cryptococcus neoformans PMC 2103 after 72 hrs by CLSI broth microdilution method; type: functional; conditions: PMC 2103, 72 h; method in brief: as §2
[12] = tested on: Trichophyton mentagrophytes; assay: Antifungal activity against Trichophyton mentagrophytes PMC 6503 after 72 hrs by CLSI broth microdilution method; type: functional; conditions: PMC 6503, 72 h; method in brief: as §3
[13] = tested on: Candida albicans; assay: Antifungal activity against Candida albicans ATCC 90028 after 48 hrs by CLSI broth microdilution method; type: functional; conditions: ATCC 90028, 48 h; method in brief: as §1
[14] = tested on: Nakaseomyces glabratus; assay: Antifungal activity against Candida glabrata PMC 0805 after 48 hrs by CLSI broth microdilution method; type: functional; conditions: PMC 0805, 48 h; method in brief: as §1
[15] = tested on: Candida albicans; assay: Antifungal activity against Candida albicans ATCC 24433 after 48 hrs by CLSI broth microdilution method; type: functional; conditions: ATCC 24433, 48 h; method in brief: as §1
[16] = tested on: Cryptococcus neoformans; assay: Antifungal activity against Cryptococcus neoformans PMC 2111 after 72 hrs by CLSI broth microdilution method; type: functional; conditions: PMC 2111, 72 h; method in brief: as §2
[17] = tested on: Cryptococcus neoformans; assay: Antifungal activity against Cryptococcus neoformans PMC 2102 after 72 hrs by CLSI broth microdilution method; type: functional; conditions: PMC 2102, 72 h; method in brief: as §2
[18] = tested on: Nannizzia gypsea; assay: Antifungal activity against Microsporum gypseum PMC 7331 after 72 hrs by CLSI broth microdilution method; type: functional; conditions: PMC 7331, 72 h; method in brief: as §3
[19] = tested on: Nannizzia gypsea; assay: Antifungal activity against Microsporum gypseum DSM 3824 after 72 hrs by CLSI broth microdilution method; type: functional; conditions: DSM 3824, 72 h; method in brief: as §3
[20] = tested on: Nannizzia gypsea; assay: Antifungal activity against Microsporum gypseum PMC 7303 after 72 hrs by CLSI broth microdilution method; type: functional; conditions: PMC 7303, 72 h; method in brief: as §3
[21] = tested on: Pichia kudriavzevii; assay: Antifungal activity against Candida krusei PMC 0613 after 48 hrs by CLSI broth microdilution method; type: functional; conditions: PMC 0613, 48 h; method in brief: as §1
[22] = tested on: Candida albicans; assay: Antifungal activity against Candida albicans ATCC 76615 after 48 hrs by CLSI broth microdilution method; type: functional; conditions: ATCC 76615, 48 h; method in brief: as §1
[23] = tested on: Trichophyton mentagrophytes; assay: Antifungal activity against Trichophyton mentagrophytes PMC 6552 after 72 hrs by CLSI broth microdilution method; type: functional; conditions: PMC 6552, 72 h; method in brief: as §3
[24] = tested on: Candida parapsilosis; assay: Antifungal activity against Candida parapsilosis ATCC 22019 after 48 hrs by CLSI broth microdilution method; type: functional; conditions: Lodderomyces parapsilosis, ATCC 22019, 48 h; method in brief: as §1
[25] = tested on: Candida tropicalis; assay: Antifungal activity against Candida tropicalis DSM 11953 after 48 hrs by CLSI broth microdilution method; type: functional; conditions: DSM 11953, 48 h; method in brief: as §1
[26] = tested on: Candida albicans; assay: Antifungal activity against Candida albicans ATCC 10231 after 48 hrs by CLSI broth microdilution method; type: functional; conditions: ATCC 10231, 48 h; method in brief: as §1
[27] = tested on: Trichophyton mentagrophytes; assay: Antifungal activity against Trichophyton mentagrophytes PMC 6509 after 72 hrs by CLSI broth microdilution method; type: functional; conditions: PMC 6509, 72 h; method in brief: as §3
[28] = tested on: Trichophyton mentagrophytes; assay: Antifungal activity against Trichophyton mentagrophytes DSM 4870 after 72 hrs by CLSI broth microdilution method; type: functional; conditions: DSM 4870, 72 h; method in brief: as §3
[29] = tested on: Trichophyton mentagrophytes; assay: Antifungal activity against Trichophyton mentagrophytes PMC 6515 after 72 hrs by CLSI broth microdilution method; type: functional; conditions: PMC 6515, 72 h; method in brief: as §3
[30] = tested on: Candida albicans; assay: Antifungal activity against Candida albicans ATCC 3153 after 48 hrs by CLSI broth microdilution method; type: functional; conditions: ATCC 3153, 48 h; method in brief: as §1
[31] = tested on: Cryptococcus neoformans; assay: Antifungal activity against Cryptococcus neoformans PMC 2136 after 72 hrs by CLSI broth microdilution method; type: functional; conditions: PMC 2136, 72 h; method in brief: as §2
[32] = tested on: Candida parapsilosis; assay: Antifungal activity against Candida parapsilosis DSM 11224 after 48 hrs by CLSI broth microdilution method; type: functional; conditions: Lodderomyces parapsilosis, DSM 11224, 48 h; method in brief: as §1
[33] = tested on: Cryptococcus neoformans; assay: Antifungal activity against Cryptococcus neoformans PMC 2115 after 72 hrs by CLSI broth microdilution method; type: functional; conditions: PMC 2115, 72 h; method in brief: as §2
[34] = tested on: Pichia kudriavzevii; assay: Antifungal activity against Candida krusei DSM 6128 after 48 hrs by CLSI broth microdilution method; type: functional; conditions: DSM 6128, 48 h; method in brief: as §1

In the case of `O=C(OC(Cn1ccnc1)c1ccc(F)cc1)N1CCN(c2ccc(Cl)cc2)CC1` (configuration not stated), the MIC50 [1] is reported as 0.5 µg/mL (≈ 1.17 µM), the MIC50 [2] is reported as 0.5 µg/mL (≈ 1.17 µM) and the MIC50 [3] is reported as 1 µg/mL (≈ 2.33 µM). For the same compound, the MIC50 [4] was 1 µg/mL (≈ 2.33 µM), the MIC50 [5] was 4 µg/mL (≈ 9.33 µM) and the MIC50 [6] was 2 µg/mL (≈ 4.66 µM). It also gave a CC50 at 48 h [7] of 78.4 µg/mL (≈ 183 µM), an MIC80 [8] of 8 µg/mL (≈ 18.7 µM) and an MIC50 [9] of 8 µg/mL (≈ 18.7 µM). The MIC50 [10] was 4 µg/mL (≈ 9.33 µM), the MIC50 [11] was 2 µg/mL (≈ 4.66 µM) and the MIC80 [12] was 16 µg/mL (≈ 37.3 µM). It also gave an MIC50 [13] of 0.5 µg/mL (≈ 1.17 µM), an MIC50 [14] of 2 µg/mL (≈ 4.66 µM) and an MIC50 [15] of 4 µg/mL (≈ 9.33 µM). For the same compound, the MIC50 [16] was 4 µg/mL (≈ 9.33 µM), the MIC50 [17] was 4 µg/mL (≈ 9.33 µM) and the MIC80 [18] was 4 µg/mL (≈ 9.33 µM). For the same compound, the MIC80 [19] was 16 µg/mL (≈ 37.3 µM), the MIC80 [20] was 16 µg/mL (≈ 37.3 µM) and the MIC50 [21] was 1 µg/mL (≈ 2.33 µM). The MIC50 [22] was 8 µg/mL (≈ 18.7 µM), the MIC80 [23] was 32 µg/mL (≈ 74.6 µM) and the MIC50 [24] was 2 µg/mL (≈ 4.66 µM). The MIC50 [25] was 2 µg/mL (≈ 4.66 µM), the MIC50 [26] was 2 µg/mL (≈ 4.66 µM) and the MIC80 [27] was 16 µg/mL (≈ 37.3 µM). The MIC80 [28] was 16 µg/mL (≈ 37.3 µM), the MIC80 [29] was 8 µg/mL (≈ 18.7 µM) and the MIC50 [30] was 8 µg/mL (≈ 18.7 µM). For the same compound, the MIC50 [31] was 4 µg/mL (≈ 9.33 µM), the MIC50 [32] was 0.25 µg/mL (≈ 0.583 µM) and the MIC50 [33] was 4 µg/mL (≈ 9.33 µM). It also gave an MIC50 [34] of 8 µg/mL (≈ 18.7 µM).

For `O=C(OC(Cn1ccnc1)c1ccc(F)cc1)N1CCN(C(=O)c2ccco2)CC1` (configuration not stated), the MIC50 [1] was 128 µg/mL (≈ 310 µM), the MIC50 [2] was 32 µg/mL (≈ 77.6 µM) and the MIC50 [3] was 128 µg/mL (≈ 310 µM). It also gave an MIC50 [4] of 128 µg/mL (≈ 310 µM), an MIC50 [5] of 64 µg/mL (≈ 155 µM) and an MIC50 [6] of 128 µg/mL (≈ 310 µM). For the same compound, the MIC80 [8] was 64 µg/mL (≈ 155 µM), the MIC50 [9] was 128 µg/mL (≈ 310 µM) and the MIC50 [10] was 128 µg/mL (≈ 310 µM). It also gave an MIC50 [11] of 64 µg/mL (≈ 155 µM), an MIC80 [12] of 128 µg/mL (≈ 310 µM) and an MIC50 [13] of 32 µg/mL (≈ 77.6 µM). It also gave an MIC50 [14] of 32 µg/mL (≈ 77.6 µM), an MIC50 [15] of 128 µg/mL (≈ 310 µM) and an MIC50 [16] of 128 µg/mL (≈ 310 µM). For the same compound, the MIC50 [17] was 128 µg/mL (≈ 310 µM), the MIC80 [18] was 128 µg/mL (≈ 310 µM) and the MIC80 [19] was 128 µg/mL (≈ 310 µM). It also gave an MIC80 [20] of 128 µg/mL (≈ 310 µM), an MIC50 [21] of 32 µg/mL (≈ 77.6 µM) and an MIC50 [22] of 128 µg/mL (≈ 310 µM). For the same compound, the MIC80 [23] was 128 µg/mL (≈ 310 µM), the MIC50 [24] was 16 µg/mL (≈ 38.8 µM) and the MIC50 [25] was 64 µg/mL (≈ 155 µM). It also gave an MIC50 [26] of 64 µg/mL (≈ 155 µM), an MIC80 [27] of 64 µg/mL (≈ 155 µM) and an MIC80 [28] of 128 µg/mL (≈ 310 µM). For the same compound, the MIC80 [29] was 128 µg/mL (≈ 310 µM), the MIC50 [30] was 128 µg/mL (≈ 310 µM) and the MIC50 [31] was 64 µg/mL (≈ 155 µM). It also gave an MIC50 [32] of 32 µg/mL (≈ 77.6 µM), an MIC50 [33] of 128 µg/mL (≈ 310 µM) and an MIC50 [34] of 128 µg/mL (≈ 310 µM).
